ChEMBL document CHEMBL1177647, “Synthesis and characterization of novel phenylindoles as potential probes for imaging of β-amyloid plaques in the brain” (Bioorg Med Chem, 2010)
Each block holds one compound with its values, some of them ahead of it.

Legend:
[1] = Displacement of [125I]IMPY from amyloid beta42 by gamma counting
[2] = test system: Heart; assay: Biodistribution in ddY mouse heart at 0.2 to 0.4 uCi, iv after 10 mins; assay type: ADME, organism-based; conditions: in vivo
Summary of the method: (§1)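 Radiotracer (0.2–0.4 μCi) given as a single tail-vein injection of 100 μL saline containing 10 μL ethanol to normal ddY mice (5 weeks old, 25–30 g). Mice were sacrificed at set times after injection. Organs were excised and weighed, and radioactivity was counted in an automatic gamma counter.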

[3] = test system: Heart; assay: Biodistribution in ddY mouse heart at 0.2 to 0.4 uCi, iv after 30 mins; assay type: ADME, organism-based; conditions: in vivo, 0.5 h; summary of the method: as §1
[4] = test system: Heart; assay: Biodistribution in ddY mouse heart at 0.2 to 0.4 uCi, iv after 60 mins; assay type: ADME, organism-based; conditions: in vivo, 1 h; summary of the method: as §1
[5] = test system: Blood; assay: Biodistribution in ddY mouse blood at 0.2 to 0.4 uCi, iv after 10 mins; assay type: ADME, organism-based; conditions: in vivo; summary of the method: as §1
[6] = test system: Stomach; assay: Biodistribution in ddY mouse stomach at 0.2 to 0.4 uCi, iv after 10 mins measured per gram of organ; assay type: ADME, organism-based; conditions: in vivo; summary of the method: as §1
[7] = test system: Brain; assay: Biodistribution in ddY mouse brain at 0.2 to 0.4 uCi, iv after 30 mins; assay type: ADME, organism-based; conditions: in vivo, 0.5 h; summary of the method: as §1
[8] = test system: Blood; assay: Biodistribution in ddY mouse blood at 0.2 to 0.4 uCi, iv after 30 mins; assay type: ADME, organism-based; conditions: in vivo, 0.5 h; summary of the method: as §1
[9] = test system: Kidney; assay: Biodistribution in ddY mouse kidney at 0.2 to 0.4 uCi, iv after 2 mins; assay type: ADME, organism-based; conditions: in vivo; summary of the method: as §1
[10] = test system: Stomach; assay: Biodistribution in ddY mouse stomach at 0.2 to 0.4 uCi, iv after 30 mins measured per gram of organ; assay type: ADME, organism-based; conditions: in vivo, 0.5 h; summary of the method: as §1
[11] = test system: Pancreas; assay: Biodistribution in ddY mouse pancreas at 0.2 to 0.4 uCi, iv after 2 mins; assay type: ADME, organism-based; conditions: in vivo; summary of the method: as §1
[12] = test system: Intestine; assay: Biodistribution in ddY mouse intestine at 0.2 to 0.4 uCi, iv after 30 mins; assay type: ADME, organism-based; conditions: in vivo, 0.5 h; summary of the method: as §1
[13] = test system: Spleen; assay: Biodistribution in ddY mouse spleen at 0.2 to 0.4 uCi, iv after 2 mins; assay type: ADME, organism-based; conditions: in vivo; summary of the method: as §1
[14] = test system: Blood; assay: Biodistribution in ddY mouse blood at 0.2 to 0.4 uCi, iv after 60 mins; assay type: ADME, organism-based; conditions: in vivo, 1 h; summary of the method: as §1
[15] = test system: Spleen; assay: Biodistribution in ddY mouse spleen at 0.2 to 0.4 uCi, iv after 60 mins; assay type: ADME, organism-based; conditions: in vivo, 1 h; summary of the method: as §1
[16] = test system: Kidney; assay: Biodistribution in ddY mouse kidney at 0.2 to 0.4 uCi, iv after 10 mins; assay type: ADME, organism-based; conditions: in vivo; summary of the method: as §1
[17] = test system: Kidney; assay: Biodistribution in ddY mouse kidney at 0.2 to 0.4 uCi, iv after 60 mins; assay type: ADME, organism-based; conditions: in vivo, 1 h; summary of the method: as §1
[18] = test system: Intestine; assay: Biodistribution in ddY mouse intestine at 0.2 to 0.4 uCi, iv after 10 mins; assay type: ADME, organism-based; conditions: in vivo; summary of the method: as §1
[19] = test system: Liver; assay: Biodistribution in ddY mouse liver at 0.2 to 0.4 uCi, iv after 2 mins; assay type: ADME, organism-based; conditions: in vivo; summary of the method: as §1
[20] = test system: Liver; assay: Biodistribution in ddY mouse liver at 0.2 to 0.4 uCi, iv after 10 mins; assay type: ADME, organism-based; conditions: in vivo; summary of the method: as §1
[21] = test system: Stomach; assay: Biodistribution in ddY mouse stomach at 0.2 to 0.4 uCi, iv after 60 mins measured per gram of organ; assay type: ADME, organism-based; conditions: in vivo, 1 h; summary of the method: as §1
[22] = test system: Pancreas; assay: Biodistribution in ddY mouse pancreas at 0.2 to 0.4 uCi, iv after 10 mins; assay type: ADME, organism-based; conditions: in vivo; summary of the method: as §1
[23] = test system: Brain; assay: Biodistribution in ddY mouse brain at 0.2 to 0.4 uCi, iv after 10 mins; assay type: ADME, organism-based; conditions: in vivo; summary of the method: as §1
[24] = test system: Pancreas; assay: Biodistribution in ddY mouse pancreas at 0.2 to 0.4 uCi, iv after 30 mins; assay type: ADME, organism-based; conditions: in vivo, 0.5 h; summary of the method: as §1
[25] = test system: Stomach; assay: Biodistribution in ddY mouse stomach at 0.2 to 0.4 uCi, iv after 2 mins measured per gram of organ; assay type: ADME, organism-based; conditions: in vivo; summary of the method: as §1
[26] = test system: Intestine; assay: Biodistribution in ddY mouse intestine at 0.2 to 0.4 uCi, iv after 2 mins; assay type: ADME, organism-based; conditions: in vivo; summary of the method: as §1
[27] = test system: Intestine; assay: Biodistribution in ddY mouse intestine at 0.2 to 0.4 uCi, iv after 60 mins; assay type: ADME, organism-based; conditions: in vivo, 1 h; summary of the method: as §1
[28] = test system: Pancreas; assay: Biodistribution in ddY mouse pancreas at 0.2 to 0.4 uCi, iv after 60 mins; assay type: ADME, organism-based; conditions: in vivo, 1 h; summary of the method: as §1
[29] = test system: Blood; assay: Biodistribution in ddY mouse blood at 0.2 to 0.4 uCi, iv after 2 mins; assay type: ADME, organism-based; conditions: in vivo; summary of the method: as §1
[30] = test system: Kidney; assay: Biodistribution in ddY mouse kidney at 0.2 to 0.4 uCi, iv after 30 mins; assay type: ADME, organism-based; conditions: in vivo, 0.5 h; summary of the method: as §1
[31] = test system: Brain; assay: Biodistribution in ddY mouse brain at 0.2 to 0.4 uCi, iv after 60 mins; assay type: ADME, organism-based; conditions: in vivo, 1 h; summary of the method: as §1
[32] = test system: Heart; assay: Biodistribution in ddY mouse heart at 0.2 to 0.4 uCi, iv after 2 mins; assay type: ADME, organism-based; conditions: in vivo; summary of the method: as §1
[33] = test system: Spleen; assay: Biodistribution in ddY mouse spleen at 0.2 to 0.4 uCi, iv after 10 mins; assay type: ADME, organism-based; conditions: in vivo; summary of the method: as §1
[34] = test system: Liver; assay: Biodistribution in ddY mouse liver at 0.2 to 0.4 uCi, iv after 30 mins; assay type: ADME, organism-based; conditions: in vivo, 0.5 h; summary of the method: as §1
[35] = test system: Brain; assay: Biodistribution in ddY mouse brain at 0.2 to 0.4 uCi, iv after 2 mins; assay type: ADME, organism-based; conditions: in vivo; summary of the method: as §1
[36] = test system: Liver; assay: Biodistribution in ddY mouse liver at 0.2 to 0.4 uCi, iv after 60 mins; assay type: ADME, organism-based; conditions: in vivo, 1 h; summary of the method: as §1
[37] = test system: Spleen; assay: Biodistribution in ddY mouse spleen at 0.2 to 0.4 uCi, iv after 30 mins; assay type: ADME, organism-based; conditions: in vivo, 0.5 h; summary of the method: as §1
[38] = test system: Brain; assay: In vivo binding affinity to amyloid beta 42 in Tg2576 mouse brain by neuropathological staining; assay type: ADME, organism-based

Ki [1]: > 10000 nM
SMILES: CN(C)c1ccc(-n2ccc3cc(I)ccc32)cc1

Ki [1]: 25.9 nM
SMILES: OCCOc1ccc(-c2cc3cc(I)ccc3[nH]2)cc1

Ki [1]: 27 nM
SMILES: CNc1ccc(-c2cc3cc(I)ccc3[nH]2)cc1

Drug uptake [2]: 5.84 % ID/g | Drug uptake [3]: 2.97 % ID/g | Drug uptake [4]: 1.36 % ID/g | Drug uptake [5]: 1.6 % ID/g | Drug uptake [6]: 1.97 %ID | Drug uptake [7]: 1.93 % ID/g | Drug uptake [8]: 1.26 % ID/g | Drug uptake [9]: 11.93 % ID/g | Drug uptake [10]: 2.11 %ID | Drug uptake [11]: 5.55 % ID/g | Drug uptake [12]: 11.32 % ID/g | Drug uptake [13]: 7.56 % ID/g | Drug uptake [14]: 0.8 % ID/g | Drug uptake [15]: 2.39 % ID/g | Drug uptake [16]: 9.35 % ID/g | Drug uptake [17]: 2.76 % ID/g | Drug uptake [18]: 5.76 % ID/g | Drug uptake [19]: 17.69 % ID/g | Drug uptake [20]: 16.77 % ID/g | Drug uptake [21]: 1.62 %ID | Drug uptake [22]: 5.59 % ID/g | Drug uptake [23]: 2.62 % ID/g | Drug uptake [24]: 3.57 % ID/g | Drug uptake [25]: 0.97 %ID | Drug uptake [26]: 1.97 % ID/g | Drug uptake [27]: 18.98 % ID/g | Drug uptake [28]: 2.22 % ID/g | Drug uptake [29]: 4.07 % ID/g | Drug uptake [30]: 6.77 % ID/g | Drug uptake [31]: 1.82 % ID/g | Drug uptake [32]: 12.91 % ID/g | Drug uptake [33]: 7.09 % ID/g | Drug uptake [34]: 13.42 % ID/g | Drug uptake [35]: 2.13 % ID/g | Drug uptake [36]: 8.17 % ID/g | Drug uptake [37]: 4.75 % ID/g
SMILES: OCCOc1ccc(-c2cc3cc([125I])ccc3[nH]2)cc1

Activity [38]: Active | Ki [1]: 20.2 nM
SMILES: COc1ccc(-c2cc3cc(I)ccc3[nH]2)cc1
